A short description of data set [1]: Partition coefficient (logP). Conditions: octanol/water. It is filed as physicochemical. A digest of the protocol: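 Octanol–water partition coefficient calculated computationally, not measured experimentally.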
For another data set, the system named is HepG2. In words: Compound was tested for inhibition of L-T3 (triiodothyronine) uptake in human HepG2 hepatoma cells at 10e-5 M. It counts as functional. In a few lines: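 HepG2 cells kept in DMEM with 10% FCS at 37 °C, grown to confluence (2×10⁶ cells/well), then serum-free overnight. Incubated 2 min at 37 °C in DMEM with 10^-11 M [¹²⁵I]-L-T₃; solvent-matched controls; nondisplaceable uptake from duplicates with 10^-5 M unlabeled L-T₃. Five PBS (pH 7.4) washes at room temperature, 0.1 M NaOH harvest, cell-associated radioactivity counted.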

Each structure is given as a SMILES string.

`COC(=O)c1sc(Oc2ccccc2)c(C#N)c1N` had a lipophilicity (logP) in data set [1] of 3.66. For the same compound, the inhibition at 10 µM in the data set with HepG2 is 41%.
Regarding `COC(=O)c1sc(Oc2cccc(C)c2)c(C#N)c1N`, the log partition coefficient (logP) in data set [1] worked out at 4.16. The inhibition at 10 µM in the data set on HepG2 stood at 19%.
The compound `N#Cc1c(Oc2ccccc2)sc(C(N)=O)c1N` gave a logP in data set [1] of 2.19. Further, 10 µM produced 14% inhibition in the data set on HepG2.
The corresponding values for `Cc1cccc(Oc2sc(C#N)c(N)c2C#N)c1` are 3.04 and 26%.
As to `N#Cc1c(Oc2ccccc2)sc(C(=O)c2ccc([N+](=O)[O-])cc2)c1N`, the logP in data set [1] came out at 4.53. Moreover, the inhibition at 10 µM in the data set on HepG2 amounted to 18%.
On to `COC(=O)c1sc(Oc2cccc(C)c2)c(C(N)=O)c1N`, for which the logP in data set [1] was 3.61. Besides, at 10 µM the inhibition in the data set with HepG2 was 40%.
In the same order, the values of `N#Cc1c(Oc2ccccc2)sc(C(=O)c2ccccc2)c1N` are 4.75 and 61%.
In the same order, the values of `NC(=O)c1c(Oc2ccccc2)sc(C(=O)c2ccccc2)c1N` are 3.6 and 60%.
In the same order, the values of `N#Cc1sc(Oc2ccccc2)c(C#N)c1N` are 2.54 and 21%.
Turning to `COC(=O)c1sc(Oc2ccccc2)c(C(N)=O)c1N`, in data set [1], the log partition coefficient (logP) is 3.11. Also, the inhibition at 10 µM in the data set with HepG2 was 26%.
`Cc1cccc(Oc2sc(C(=O)c3ccc([N+](=O)[O-])cc3)c(N)c2C#N)c1` displayed a logP in data set [1] of 5.03. The inhibition at 10 µM in the data set with HepG2 is 16%.
The corresponding values for `Cc1cccc(Oc2sc(C(=O)c3ccccc3)c(N)c2C#N)c1` are 5.25 and 57%.
In the same order, the values of `Cc1cccc(Oc2sc(C(N)=O)c(N)c2C#N)c1` are 2.69 and 23%.

The term logP denotes the decadic logarithm of the partition coefficient of the neutral form, usually between octanol and water. A high value points to a more lipophilic compound. The inhibition is the change of the read-out against control, counted positive when it falls. Read a high inhibition as a strong effect.

The record behind these values is ChEMBL document CHEMBL1132218, “3-Amino-5-phenoxythiophenes: syntheses and structure-function studies of a novel class of inhibitors of cellular L-triiodothyronine uptake” (J Med Chem, 1999).
